A selection: hits, their analogues and other compounds. The true share with any hit is near 1.7%.
PP5 inh: inhibitors of human protein phosphatase 5 (PP5); P53041; purified PP5c, OMFP substrate fluorescence; inhibition, % at 6.7 µM; 320,000 tested, 0.18% active; AID 1987;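 active means inhibition above the campaign's mean inhibition across all tested compounds plus 3 SD, cut at about 9.5% in these data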;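 further: 0% = DMSO only and 100% = 100 µM cantharidin control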
JMJD2C inh: inhibitors of human GASC-1 (JMJD2C) demethylase. GST-JMJD2C(1-420) H3K9me3 demethylation, DELFIA europium. 330,000 tested, 0.069% active. inhibition, % at 2.35 µM. Q9H3R0. AID 2099;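 active means more than half of a compound's replicate wells show inhibition beyond 50%, single wells judged on their own value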;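 further: signal counts dimethyl H3K9 product captured on neutravidin plate; 0% = median of DMSO wells and 100% = 0.3 times that DMSO median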
Target sequence (Q9H3R0 1-420 limits assumed): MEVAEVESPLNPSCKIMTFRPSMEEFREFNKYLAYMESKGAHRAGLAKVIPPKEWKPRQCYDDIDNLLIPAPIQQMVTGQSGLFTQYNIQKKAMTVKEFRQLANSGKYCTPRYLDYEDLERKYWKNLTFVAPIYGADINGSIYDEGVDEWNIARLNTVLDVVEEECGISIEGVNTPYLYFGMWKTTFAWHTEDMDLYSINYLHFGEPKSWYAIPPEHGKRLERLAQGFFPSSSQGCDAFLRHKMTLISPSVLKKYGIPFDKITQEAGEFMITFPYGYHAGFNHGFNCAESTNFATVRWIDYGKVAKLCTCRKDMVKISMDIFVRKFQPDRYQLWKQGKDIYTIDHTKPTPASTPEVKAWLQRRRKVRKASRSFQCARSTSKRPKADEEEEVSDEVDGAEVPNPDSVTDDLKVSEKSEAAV
m5-HT2A agonist: activates the mouse 5-HT2A serotonin receptor | CHO-K1 mHTR2A beta-arrestin complementation, luminescence; percent of 30 µM serotonin response | 360,000 tested, 0.66% active | P35363 | AID 624169 | activation, % at 7.6 µM;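 active means activation above a run cutoff, the mean activation of all tested compounds plus 3 SD, cut at about 14% in these data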;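 further: 0% = plate median of compound wells and 100% = 30 µM serotonin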
PP1 inh: counter-screen for PP5 inhibitors: inhibitors of human PP1-alpha. P62136. purified PP1alpha, OMFP fluorescence. inhibition, % at 6.7 µM. 320,000 tested, 0.9% active;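 active means inhibition above the mean inhibition of all tested compounds plus 3 SD, computed separately for each screening campaign, cut at about 15% in these data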
T cell modulator: T cell immune modulation candidate; 330,000 tested, 0.068% active; response (vesicle binding), % at 7 µM; 2C CD8+ T cell-vesicle binding, flow cytometry; hits give low values; AID 2052;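 active means response, share of CD8 T cells binding vesicles, and their 90th percentile fluorescence all below set limits, cut at about 80% in these data, passing the limit was not always enough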;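 further: values below 100% mean blocked vesicle binding to the CD8+ T cells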
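System: murine 2C transgenic CD8+ T lymphocytes; also added: QL9-loaded Drosophila micro-vesicles; times: binding 1.5 h at 37 °C; measured by: flow cytometry, PE anti-B7-1 (FL2) versus Alexa647 anti-CD8 (FL8), PFA-fixed; control set: Peptide-free naked vesicles (low) and QL9 vesicles with 0.7% DMSO vehicle (high)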
MOR ag counter: OPRM1 agonism in mouse HTR2A counterscreen | shares compounds with m5-HT2A agonist | U2OS OPRM1 beta-arrestin PathHunter, luminescence; DMSO 0%, DAMGO 9.3 µM 100% | activation, % at 9.3 µM | 2,300 tested, 5.3% active;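 active means mean activation above the mean of DMSO-only wells plus 3 SD, cut at about 0.5% in these data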
HTR2A ag conf: mouse HTR2A agonism confirmed; shares compounds with m5-HT2A agonist; CHO-K1 PathHunter beta-arrestin recruitment, luminescence; DMSO 0%, 30 µM serotonin 100%; activation, % at 7.6 µM; 2,300 tested, 19% active; AID 624381;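 active means mean activation across triplicates above the hit threshold derived in the original primary screen, cut at about 15% in these data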
Starred values were filed as active, the others as inactive; i = inactive; x = not tested or not shown.

SMILES	PP5 inh	JMJD2C inh	m5-HT2A agonist	PP1 inh	T cell modulator	MOR ag counter	HTR2A ag conf
Cc1ccccc1CN1CCN(C(=O)c2ccco2)CC1	3.5	23.6	25.3*	1.4	216.4	0.0	85.0*
O=C(NCC(=O)N(c1cccnc1)C(C(=O)NCc1ccco1)c1ccccc1)c1ccco1 (configuration not stated)	2.3	0.2	14.9*	0.5	449.7	0.1	9.9
O=C(N/N=C/c1cccnc1)c1cccc(S(=O)(=O)Nc2cccc(Cl)c2)c1	0.6	-4.9	0.0	-2.6	540.8	x	x
C/C(=N/Nc1nc(C)c(C)s1)c1cccc([N+](=O)[O-])c1	0.3	-5.6	2.4	0.5	195.3	x	x
Cc1ccc(C)c(N(C(=O)CCC(=O)Nc2cc(C)on2)C(C(=O)NC2CCCC2)c2ccco2)c1 (configuration not stated)	0.4	1.1	17.1*	-2.7	205.2	-0.4	0.5
CCC(C)(O)c1[nH]c2ccc(C(F)(F)F)cc2c1C (configuration not stated)	4.9	6.0	1.5	-3.6	247.8	x	x
CC(C)(C)n1nnnc1C(C1CC1)N1CCN(C/C=C/c2ccccc2)CC1 (configuration not stated)	x	x	19.9*	x	x	-0.5	34.8*
CN1CCN(CCCNC(=O)C2CC(=O)N(C3CCCCC3)C2)CC1 (configuration not stated)	0.9	3.3	-1.6	-3.4	313.5	x	x
Cn1c(N)c(N2CCCCC2)c(=O)n(CC(=O)Nc2cccc(C#N)c2)c1=O	x	-5.9	20.0*	x	373.4	-0.7	-4.8
O=C1NC[C@H](CCCCN2C[C@H](Cc3ccccc3)N(CCc3ccc(O)cc3)C(=O)C2=O)N(CCc2ccc(O)cc2)C1=O	x	x	0.6	x	x	x	x
CC(NC(=O)Cn1c(=O)oc2cc(S(=O)(=O)N3CCCC3)ccc21)c1ccccc1 (configuration not stated)	2.7	1.1	18.0*	1.4	304.2	-0.6	-4.7
COc1ccc(C(=O)N2CCN(c3cccc(Cl)c3)CC2)cc1	1.1	4.3	2.3	-3.5	392.6	x	x
CCN(C(=O)C1CCN(S(=O)(=O)c2cccc3nonc23)CC1)c1ccccc1	-0.1	-5.8	15.1*	-1.5	481.9	-0.6	-2.1
Cc1onc(-c2ccccc2)c1C(=O)Nc1ccc(NC(=O)c2c(-c3ccccc3)noc2C)cc1	2.1	4.5	19.1*	-2.8	130.0	-0.4	-3.5
O=C(NCC(=O)N1CCN(S(=O)(=O)c2ccc3c(c2)OCCO3)CC1)c1ccccc1F	x	5.9	15.5*	x	269.9	-0.5	-2.9
CCCCc1cc(=O)oc2cc(OC(C)C(=O)NCc3ccccn3)c(Cl)cc12 (configuration not stated)	-7.6	4.4	17.1*	-7.0	485.2	-0.5	-2.7
CCCN(CCC)C(=O)C1CC(=O)OC12CCCCC2 (configuration not stated)	-10.8	15.5	2.7	-0.2	299.8	x	x
COC(=O)c1cnc(NC(=O)C2(C)CCN2C(=O)C(C)C)s1 (configuration not stated)	x	x	-5.4	x	x	x	x
Cc1nc2c(cc1NC(=O)C(C)(C)C)nc(C)n2Cc1ccccc1	-0.3	-8.2	20.5*	-5.7	386.7	-0.4	-3.9
COc1cc(OC)c(NC(=O)c2cncn2-c2ccc(F)cc2)cc1Cl	-0.3	8.6	14.8*	-1.7	395.2	-0.4	2.0
COc1ccc(C(=O)NNC(=S)NC(=O)c2ccco2)cc1	3.2	14.6	1.0	-3.8	307.1	x	x
COC(=O)c1c(C(=O)OC)c(-c2cccc(Cl)c2)n2c1CS(=O)C2 (configuration not stated)	-3.0	-0.7	6.2	-1.6	229.5	x	x
COc1ccc(OC)c(S(=O)(=O)N(C)CC(=O)N2CCCCC2)c1	-1.3	-4.3	15.7*	-2.9	510.2	-0.6	-2.0
COc1ccccc1NC(=O)C(=O)/C=C(\O)c1ccccc1	2.9	-5.5	4.4	0.2	228.1	x	x
N#Cc1ccccc1Cn1c(=O)n(CCCC(=O)NCc2ccc3c(c2)OCO3)c(=O)c2ccccc21	-0.3	-2.0	14.6*	-1.5	269.4	-0.3	-2.3
SMILES	PP5 inh	JMJD2C inh	m5-HT2A agonist	PP1 inh	T cell modulator	MOR ag counter	HTR2A ag conf
O=S1(=O)C[C@@H](N2CCN(c3ccccn3)CC2)[C@H](COCc2ccccc2)N1	x	x	-0.7	x	x	x	x
Cc1ccc(N(C)S(=O)(=O)c2csc(C(N)=O)c2)cc1C	3.6	-4.4	15.0*	1.0	175.4	-0.4	1.5
CSc1nc2ccc(Nc3nc(N4CCOCC4)nc(N4CCOCC4)n3)cc2s1	0.9	x	4.0	-1.1	379.1	x	x
O=C(CN1CCN(Cc2ccccc2F)C1=O)NCCc1ccc(Cl)cc1	-0.1	3.4	16.3*	-3.2	i	-0.5	-7.0
COc1cc(CC2COC(=O)C2(O)Cc2ccc(O)c(OC)c2)ccc1O (configuration not stated)	3.8	-21.7	3.9	-1.0	103.5	x	x
O=C(CCC1CCCCC1)Nc1cc(Cl)ccc1N1CCOCC1	x	x	-2.3	x	x	x	x
COc1ccccc1N1CCN(C2CCCN(C(=O)CCN3CCCCO3)C2)CC1 (configuration not stated)	-4.6	8.5	0.0	1.6	167.2	x	x
CCOc1cc(/C=N/NC(=O)c2cccc(S(=O)(=O)N3CCCC3)c2)ccc1OCC(=O)N(C)C	-1.3	-7.2	-7.7	-2.5	161.1	x	x
COCC1CCN(C(=O)C2CCC(=O)N(C3CCCC3)C2)CC1 (configuration not stated)	-1.9	0.7	15.2*	3.5	177.5	-0.2	1.2
C#CCN(C[C@H]1[C@H](OC(=O)NCCCCCC)[C@H](OC(=O)NCCCCCC)C[C@H]2C(=O)N(c3ccccc3)C(=O)[C@@H]12)S(=O)(=O)c1ccc(C)cc1	x	x	14.9*	x	x	-0.3	-6.4
Nc1ncnc2[nH]c(=S)[nH]c12	x	x	17.3*	x	x	-0.4	-0.1
COc1ccc(-n2c(C)cc(=O)[nH]c2=O)cc1	-0.9	1.8	18.0*	-2.4	642.5	-0.1	8.3
Cc1ccc(-c2csc(NC(=O)CSc3nc4ccccc4[nH]3)n2)cc1	x	22.9	2.2	x	x	x	x
CCOC(=O)c1csc(-c2ccc(COC(=O)c3ccccc3)o2)n1	x	x	1.1	x	x	x	x
Cc1cccc(NC(=S)N(Cc2ccc(Br)cc2)Cc2ccc(C(=O)O)cc2)c1	3.2	8.7	0.7	2.5	187.4	x	x
O=C(COc1ccccc1F)NNC(=O)c1cccc(-n2cccc2)c1	3.8	-5.0	1.7	-4.3	295.6	x	x
Cc1ccc(C)c(N2CCN(C(=O)Cn3c(=O)oc4cc(S(=O)(=O)N5CCCC5)ccc43)CC2)c1	0.1	14.0	29.2*	-0.7	i	-0.5	-2.3
CCc1ccc2c(c1)C1(NN=C(c3ccc(C)cc3)S1)C(=O)N2 (configuration not stated)	1.6	195.8	-6.1	4.5	574.6	x	x
CN(C)CCCN1c2ccccc2CCc2ccc(Cl)cc21	1.0	-13.8	-5.2	0.8	98.9	x	x

Screening results as filed in PubChem.
